Key:
[1] = Cytotoxicity against human WM266.4 cells after 72 hrs by ATP lite assay; type: functional, WM 266-4
Outline: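 Metastatic melanoma WM 266-4 cells (ATCC), 5000 per well, in RPMI with 10% FBS, 50 µg/mL streptomycin and 50 U/mL penicillin. Compounds were present for 72 h at 1% DMSO final, in triplicate. Viability was read by ATPLite luminescence. IC50 from sigmoidal dose-response fit.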

[2] = Inhibition of rat farnesyl transferase after 30 mins
Outline: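 Rat PFTase at 10 nM, added last to start the reaction, in 50 mM Tris/HCl pH 7.5 with 5 mM MgCl2, 5 mM DTT, 0.1 mM ZnCl2 and 0.2% octyl-β-D-glucopyranoside. Substrates were 10 µM GCVLS-dansyl and 10 µM farnesyl pyrophosphate. Compounds from 0.3 nM to 100 µM, 1% DMSO final, in triplicate. Incubation 30 min at 37 °C; fluorescence read at ex 340/em 505 nm. IC50 from sigmoidal dose-response fit.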

Row | Structure (SMILES) | IC50 [2] [µM] | Activity [1] [µM]
1 | COC1=CC(=O)[C@@]2(c3cc(=O)c4c(O)cc(O)cc4o3)[C@H](C[C@]3(O)[C@@]4(C)C[C@@H](O)CC(C)(C)[C@@H]4CC[C@@]3(C)O)C(C)=CC[C@H]2C1=O | 17 | >10
2 | C=C1[C@@H](O)C[C@H]2[C@](C)(CO)CCC[C@]2(C)[C@H]1C[C@@H]1C(C)=CC[C@H]2C(=O)C(OC)=CC(=O)[C@@]12c1cc(=O)c2c(O)cc(O)cc2o1 [DICHROSTACHINE A] | 10 | >10
3 | C=C1[C@@H](O)C[C@H]2C(C)(C)C[C@H](O)C[C@]2(C)[C@H]1C[C@@H]1C(C)=CC[C@H]2C(=O)C(OC)=CC(=O)[C@@]12c1cc(=O)c2c(O)cc(O)cc2o1 [DICHROSTACHINE B] | 40 | >10
4 | C=C1[C@@H](O)C[C@H]2C(C)(C)C[C@H](O)C[C@]2(C)[C@@]1(O)C[C@@H]1C(C)=CC[C@H]2C(=O)C(OC)=CC(=O)[C@@]12c1cc(=O)c2c(O)cc(O)cc2o1 [DICHROSTACHINE D] | 86 | >10
5 | C=C1[C@@H](O)C[C@@H]2[C@](C)(CCC[C@@]2(C)C(=O)O)[C@H]1C[C@@H]1C(C)=CC[C@H]2C(=O)C(OC)=CC(=O)[C@@]12c1cc(=O)c2c(O)cc(O)cc2o1 [DICHROSTACHINE E] | 40 | >10
6 | C=C1C(=O)C[C@H]2C(C)(C)C[C@H](O)C[C@]2(C)[C@@]1(O)C[C@@H]1C(C)=CC[C@H]2C(=O)C(OC)=CC(=O)[C@@]12c1cc(=O)c2c(O)cc(OC)cc2o1 [DICHROSTACHINE N] | – | 2.8
7 | C=C1[C@@H](O)C[C@H]2C(C)(C)CCC[C@]2(C)[C@H]1C[C@@H]1C(C)=CC[C@H]2C(O)C(OC)=CC(=O)[C@@]12c1cc(=O)c2c(O)cc(O)cc2o1 (stereo not given in full) [DICHROSTACHINE O] | 25 | >10
8 | NC(=O)N1CCC(CC(=O)N2CCC([C@H]3c4ncc(Br)cc4CCc4cc(Cl)cc(Br)c43)CC2)CC1 [LONAFARNIB] | 0.1 | >10

Continued, in another order:

Row | IC50 [2] [µM] | Structure (SMILES) | Activity [1] [µM]
9 | 5.7 | C=C1[C@@H](O)C[C@H]2C(C)(C)CCC[C@]2(C)[C@H]1C[C@@H]1C(C)=CC[C@H]2C(=O)C(OC)=CC(=O)[C@@]12c1cc(=O)c2c(O)cc(O)cc2o1 [DICHROSTACHINE C] | >10
10 | 1.8 | C=C1[C@@H](O)C[C@@H]2[C@](C)(CCC[C@@]2(C)C=O)[C@H]1C[C@@H]1C(C)=CC[C@H]2C(=O)C(OC)=CC(=O)[C@@]12c1cc(=O)c2c(O)cc(O)cc2o1 [DICHROSTACHINE H] | >10
11 | 3.2 | C=C1C(=O)C[C@H]2C(C)(C)CCC[C@]2(C)[C@H]1C[C@@H]1C(C)=CC[C@H]2C(=O)C(OC)=CC(=O)[C@@]12c1cc(=O)c2c(O)cc(O)cc2o1 [DICHROSTACHINE L] | >10
12 | 3 | C=C1C(=O)C[C@H]2C(C)(C)CCC[C@]2(C)[C@H]1C[C@@H]1C(C)=CC[C@H]2C(=O)C(OC)=CC(=O)[C@@]12c1cc(=O)c2c(O)cc(OC)cc2o1 [DICHROSTACHINE M] | 3.1
13 | 7 | C=C1[C@@H](O)C[C@H]2C(C)(C)CCC[C@]2(C)[C@H]1C[C@@H]1C(C)=CC[C@H]2C(O)C(=O)C=C[C@@]12c1cc(=O)c2c(O)cc(O)cc2o1 (stereo not given in full) [DICHROSTACHINE P] | >10
